According to ChEMBL document CHEMBL4038325, “Opioid Receptor Modulators with a Cinnamyl Group” (J Med Chem, 2017):
Activity calls are given as the source filed them. The rule behind the calls is not given here.

What was measured:
[1] = target: T1, Kappa-type opioid receptor (Homo sapiens, UniProt P41145); details: HEK-293T, at 10 µM
Mu-type opioid receptor [2] = target: T2, Mu-type opioid receptor (Homo sapiens, UniProt P35372); assay: Agonist activity at recombinant human MOR expressed in HEK293T cells assessed as inhibition of forskolin-stimulated cAMP level at 10 uM preincubated for 15 to 20 mins followed by forskolin addition by GloSensor assay relative to control; format: functional, cell-based; details: HEK-293T
T2 sequence (P35372 whole entry): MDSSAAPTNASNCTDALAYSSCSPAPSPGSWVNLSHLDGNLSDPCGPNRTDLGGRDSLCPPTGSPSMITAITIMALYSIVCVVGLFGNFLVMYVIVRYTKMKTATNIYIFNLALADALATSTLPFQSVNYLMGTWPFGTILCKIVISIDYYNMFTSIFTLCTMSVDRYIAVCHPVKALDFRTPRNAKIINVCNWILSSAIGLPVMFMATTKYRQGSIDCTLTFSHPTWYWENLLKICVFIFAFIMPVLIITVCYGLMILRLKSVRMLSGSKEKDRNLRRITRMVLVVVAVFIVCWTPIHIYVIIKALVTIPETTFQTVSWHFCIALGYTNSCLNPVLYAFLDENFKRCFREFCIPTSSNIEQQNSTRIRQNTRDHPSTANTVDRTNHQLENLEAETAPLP
Outline: (§1)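 HEK293T transiently co-transfected (calcium phosphate) with DOR or MOR plus pGloSensor-22F. Cells were loaded with luciferin in HBSS/20 mM HEPES pH 7.4 for 90 min, then given compound in triplicate for 15-20 min at 37°C. Forskolin added (final 10 µM); luminescence read. cAMP signal normalized to forskolin-alone control.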

Mu-type opioid receptor [3] = target: T2, Mu-type opioid receptor; details: HEK-293T, at 10 µM
[4] = target: T1, Kappa-type opioid receptor; details: HEK-293T, at 10 µM; remark: listed apart in the source
[5] = target: T1, Kappa-type opioid receptor; assay: Agonist activity at recombinant human KOR expressed in HEK293T cells assessed as inhibition of forskolin-stimulated cAMP level preincubated for 15 to 20 mins followed by forskolin addition by GloSensor assay; format: functional, cell-based; details: for inhibition: HEK-293T
Outline: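 HEK293T transiently transfected with hKOR plus GloSensor-22F plasmid. Compounds (10 µM to 10 pM, triplicate) added for 15-20 min at 37°C, then forskolin added (final 10 µM). Luminescence of live cells normalized to % forskolin-alone control. IC50 from non-linear regression; two independent experiments.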

[6] = target: Delta-type opioid receptor (Homo sapiens) (UniProt P41143); assay: Antagonist activity at recombinant human DOR expressed in HEK293T cells assessed as reduction in DADLE-induced inhibition of forskolin-stimulated cAMP level at 10 uM preincubated for 15 to 20 mins followed by DADLE and forskolin addition by GloSensor assay relative to control; format: functional, cell-based; details: HEK-293T
Chain of Delta-type opioid receptor (Homo sapiens) (P41143 whole entry): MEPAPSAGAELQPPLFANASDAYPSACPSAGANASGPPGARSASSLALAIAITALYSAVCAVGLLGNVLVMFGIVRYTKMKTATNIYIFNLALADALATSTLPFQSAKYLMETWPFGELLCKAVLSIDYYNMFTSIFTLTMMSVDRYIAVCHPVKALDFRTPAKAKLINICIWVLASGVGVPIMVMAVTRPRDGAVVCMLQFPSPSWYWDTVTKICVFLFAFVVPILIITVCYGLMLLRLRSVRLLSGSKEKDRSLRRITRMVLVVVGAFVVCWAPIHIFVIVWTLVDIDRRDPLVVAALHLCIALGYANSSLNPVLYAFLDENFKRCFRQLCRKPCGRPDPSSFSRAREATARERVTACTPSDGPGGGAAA
Outline: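 HEK293T transiently expressing DOR plus GloSensor-22F were given compound in triplicate for 15-20 min at 37°C. DADLE (1 µM) was then added, followed by forskolin (10 µM); luminescence read. Signal normalized to % control (agonist + forskolin).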

Mu-type opioid receptor [7] = target: T2, Mu-type opioid receptor; format: functional, cell-based, HEK-293T
[8] = target: Delta-type opioid receptor (Homo sapiens) (UniProt P41143); assay: Agonist activity at recombinant human DOR expressed in HEK293T cells assessed as inhibition of forskolin-stimulated cAMP level at 10 uM preincubated for 15 to 20 mins followed by forskolin addition by GloSensor assay relative to control; format: functional, cell-based; details: HEK-293T
Outline: as §1

D(2) dopamine receptor [9] = target: T3, D(2) dopamine receptor (Homo sapiens, UniProt P14416); assay: Agonist activity at dopamine D2 receptor (unknown origin) at 10 uM
T3 sequence (P14416 whole entry): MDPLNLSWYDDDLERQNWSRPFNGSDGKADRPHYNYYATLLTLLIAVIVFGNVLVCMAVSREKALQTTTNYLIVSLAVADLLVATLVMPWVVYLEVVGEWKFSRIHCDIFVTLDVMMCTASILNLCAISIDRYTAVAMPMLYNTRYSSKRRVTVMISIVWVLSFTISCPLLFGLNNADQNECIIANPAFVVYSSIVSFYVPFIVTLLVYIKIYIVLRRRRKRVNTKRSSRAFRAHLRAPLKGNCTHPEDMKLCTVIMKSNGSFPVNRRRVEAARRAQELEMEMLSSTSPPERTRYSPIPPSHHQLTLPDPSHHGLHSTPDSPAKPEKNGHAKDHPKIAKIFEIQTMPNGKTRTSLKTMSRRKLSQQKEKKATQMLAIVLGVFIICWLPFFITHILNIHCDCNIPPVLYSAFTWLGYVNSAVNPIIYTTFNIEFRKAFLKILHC
Outline: (§2)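 Primary screen, agonist and antagonist modes, each receptor tested separately. Compounds at 10 µM in triplicate; response taken as % inhibition or stimulation relative to control. Compounds giving at least 50% effect were then run over 10 µM to 10 pM to obtain EC50/IC50.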

[10] = target: Histamine H1 receptor (Homo sapiens) (UniProt P35367); assay: Agonist activity at histamine H1 receptor (unknown origin) at 10 uM
Chain of Histamine H1 receptor (Homo sapiens) (P35367 whole entry): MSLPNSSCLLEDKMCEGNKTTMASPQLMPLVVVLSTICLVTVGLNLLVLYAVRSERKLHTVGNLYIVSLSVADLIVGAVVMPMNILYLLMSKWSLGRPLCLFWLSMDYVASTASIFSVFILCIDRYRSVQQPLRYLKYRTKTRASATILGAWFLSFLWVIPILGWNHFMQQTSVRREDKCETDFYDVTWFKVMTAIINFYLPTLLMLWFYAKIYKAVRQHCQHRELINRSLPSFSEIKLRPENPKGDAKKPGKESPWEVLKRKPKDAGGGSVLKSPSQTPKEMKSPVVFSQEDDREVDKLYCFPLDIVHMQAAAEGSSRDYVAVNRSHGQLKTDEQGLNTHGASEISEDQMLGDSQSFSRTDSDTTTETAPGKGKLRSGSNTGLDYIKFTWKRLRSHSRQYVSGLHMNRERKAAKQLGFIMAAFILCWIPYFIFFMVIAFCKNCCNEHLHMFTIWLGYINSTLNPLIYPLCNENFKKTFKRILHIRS
Outline: as §2

Mus musculus [11] = assay: Analgesic activity in C57BL/6J mouse assessed as tail withdrawal latency at 10 mg/kg by tail flick test; format: functional, organism-based
Outline: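 Male C57BL/6J mice, 6-8 weeks, 22-25 g; 5-6 per group. Dosed 10 mg/kg i.p. Distal third of tail immersed in 52 ± 0.5°C water; latency recorded three times per time point by a blinded observer. Latency expressed as % of baseline taken 15 min before dosing, followed over time; area under curve also calculated.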

[12] = target: Histamine H1 receptor (Homo sapiens) (UniProt P35367); assay: Antagonist activity at histamine H1 receptor (unknown origin) at 10 uM
Outline: as §2

Mus musculus [13] = assay: Analgesic activity in C57BL/6J mouse assessed as tail withdrawal latency at 10 mg/kg measured after 30 mins in presence of KOR antagonist norBNI by tail flick test; format: functional, organism-based
Outline: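 Male C57BL/6J mice (5-6/group) received norBNI 10 mg/kg i.p. 30 min before test compound at 10 mg/kg i.p. Tail withdrawal latency in 52 ± 0.5°C water was measured at the 30 min time point, three readings, by a blinded observer.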

D(2) dopamine receptor [14] = target: T3, D(2) dopamine receptor; assay: Antagonist activity at dopamine D2 receptor (unknown origin) at 10 uM
Outline: as §2

T1 sequence (P41145 whole entry): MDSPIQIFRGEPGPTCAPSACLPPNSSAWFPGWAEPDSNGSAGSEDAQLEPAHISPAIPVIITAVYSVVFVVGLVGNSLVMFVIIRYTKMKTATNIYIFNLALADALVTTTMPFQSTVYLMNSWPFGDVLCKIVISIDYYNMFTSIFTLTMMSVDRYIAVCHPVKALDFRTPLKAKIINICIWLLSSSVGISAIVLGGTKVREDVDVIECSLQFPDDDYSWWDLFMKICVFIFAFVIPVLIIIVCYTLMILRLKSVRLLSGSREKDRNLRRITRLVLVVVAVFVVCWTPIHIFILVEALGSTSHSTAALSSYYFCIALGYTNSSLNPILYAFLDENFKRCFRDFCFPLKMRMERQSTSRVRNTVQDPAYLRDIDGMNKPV

Row | inhibition [1] | inhibition (Mu-type opioid receptor [2]) | inhibition (Mu-type opioid receptor [3]) | inhibition [5] | Structure (SMILES) | inhibition [4] | inhibition [6] | inhibition [8] | other results
1 | inactive | – | – | – | O=C(O)CNC(=O)/C(=C/c1ccccc1)CN1CCN(c2cccc(O)c2)CC1 | – | – | – | –
2 | inactive | inactive | inactive | – | O=C(O)CNC(=O)C(Cc1ccccc1)CN1CCN(c2ccccc2)CC1 (stereo not given) | inactive | – | – | –
3 | inactive | inactive | inactive | – | COc1ccc(N2CCN(CC(Cc3ccccc3)C(=O)NCC(=O)O)CC2)cc1 (stereo not given) | inactive | – | – | –
4 | inactive | inactive | inactive | inactive | CCC(C)C(NC(=O)/C(=C/c1ccccc1)CN1CCN(c2ccc(O)cc2)CC1)C(=O)O (stereo not given) | – | – | – | –
5 | Active | – | – | – | Cc1cccc(Oc2ccc(C(=O)N[C@H](CN3CCN(c4cccc(O)c4)[C@@H](C)C3)C(C)C)cc2)c1 | – | – | – | –
6 | – | inactive | inactive | – | CC(C)[C@H](NC(=O)/C(=C/c1ccccc1)CN1CCN(c2ccc(Cl)cc2)CC1)C(=O)O | – | inactive | inactive | Activity (D(2) dopamine receptor [9]): Not Active; Activity [10]: inactive; Activity (Mus musculus [11]): Dose-dependent effect; inhibition [12]: inactive; Activity (Mus musculus [13]): inactive; inhibition (INH) (D(2) dopamine receptor [14]): Not Active; IC50 ([5]; read-out: IC50): 0.91 µM; IC50 ([5]; read-out: pIC50 (converted)): 0.91 to 0.948 µM
7 | inactive | inactive | inactive | – | COc1ccccc1N1CCN(CC(Cc2ccccc2)C(=O)NCC(=O)O)CC1 (stereo not given) | inactive | – | – | –
8 | inactive | inactive | inactive | inactive | CC(C)C[C@H](NC(=O)/C(=C/c1ccccc1)CN1CCN(c2ccc(O)cc2)CC1)C(=O)O | – | – | – | –
9 | inactive | – | 50% | – | C[C@H]1CN(C[C@H](Cc2ccccc2)C(=O)NCC(=O)O)CC[C@@]1(C)c1cccc(O)c1 | inactive | inactive | inactive | –
10 | inactive | inactive | inactive | inactive | CC(C)[C@H](NC(=O)/C(=C/c1ccccc1)CN1CCN(c2ccc(O)cc2)CC1)C(=O)O | – | – | – | –
11 | inactive | inactive | inactive | inactive | CCCC(NC(=O)/C(=C/c1ccccc1)CN1CCN(c2ccc(O)cc2)CC1)C(=O)O (stereo not given) | – | – | – | –
12 | – | inactive | inactive | – | CCOC(=O)C(NC(=O)/C(=C/c1ccccc1)CN1CCN(c2nsc3ccccc23)CC1)C(C)C (stereo not given) | – | inactive | inactive | Activity (D(2) dopamine receptor [9]): Not Active; Activity [10]: inactive; inhibition [12]: inactive; inhibition (INH) (D(2) dopamine receptor [14]): Not Active; IC50 ([5]; read-out: IC50): 1.8 µM; IC50 ([5]; read-out: pIC50 (converted)): 1.91 to 1.98 µM
13 | inactive | inactive | inactive | – | O=C(O)CNC(=O)C(Cc1ccccc1)CN1CCN(c2ccccc2O)CC1 (stereo not given) | inactive | – | – | –
14 | inactive | inactive | inactive | inactive | COc1cccc(N2CCN(C/C(=C\c3ccccc3)C(=O)NCC(=O)O)CC2)c1 | – | – | – | –
15 | inactive | inactive | inactive | inactive | COc1ccc(N2CCN(C/C(=C\c3ccccc3)C(=O)NCC(=O)O)CC2)cc1 | – | – | – | –
16 | inactive | inactive | inactive | inactive | COc1ccccc1N1CCN(C/C(=C\c2ccccc2)C(=O)NCC(=O)O)CC1 | – | – | – | –
17 | inactive | inactive | inactive | inactive | O=C(O)CNC(=O)/C(=C/c1ccccc1)CN1CCN(c2ccc(O)cc2)CC1 | – | – | – | –
18 | – | inactive | inactive | – | O=C(O)/C(=C/c1ccccc1)CN1CCN(c2cccc(Cl)c2Cl)CC1 | – | inactive | inactive | Activity (D(2) dopamine receptor [9]): Not Active; Activity [10]: inactive; Activity (Mus musculus [11]): Dose-dependent effect; inhibition [12]: inactive; Activity (Mus musculus [13]): inactive; inhibition (INH) (D(2) dopamine receptor [14]): Not Active; IC50 ([5]; read-out: IC50): 0.8 µM; IC50 ([5]; read-out: pIC50 (converted)): 0.716 to 0.813 µM

Row | Structure (SMILES) | inhibition [1] | inhibition (Mu-type opioid receptor [2]) | inhibition (Mu-type opioid receptor [3]) | inhibition [5] | inhibition [4] | inhibition [6] | inhibition [8] | other results
19 | CCC(C)C(NC(=O)/C(=C/c1ccccc1)CN1CC[C@@](C)(c2cccc(O)c2)[C@@H](C)C1)C(=O)O (stereo not given in full) | inactive | – | 50% | – | inactive | inactive | inactive | IC50 (Mu-type opioid receptor [7]; read-out: IC50): 1.6 µM; IC50 (Mu-type opioid receptor [7]; read-out: pIC50 (converted)): 1.6 to 1.62 µM
20 | CC(C)[C@H](NC(=O)/C(=C/c1ccccc1)CN1CC[C@@](C)(c2cccc(O)c2)[C@@H](C)C1)C(=O)O | inactive | – | 50% | – | inactive | inactive | inactive | IC50 (Mu-type opioid receptor [7]; read-out: IC50): 0.65 µM; IC50 (Mu-type opioid receptor [7]; read-out: pIC50 (converted)): 0.658 to 0.661 µM
21 | CC1(c2cccc(O)c2)CCN(C/C(=C\c2ccccc2)C(=O)O)CC1 | inactive | – | 50% | – | inactive | inactive | inactive | IC50 (Mu-type opioid receptor [7]; read-out: IC50): 0.018 µM; IC50 (Mu-type opioid receptor [7]; read-out: pIC50 (converted)): 0.0186 to 0.0766 µM
22 | CC(C)C[C@H](NC(=O)/C(=C/c1ccccc1)CN1CC[C@@](C)(c2cccc(O)c2)[C@@H](C)C1)C(=O)O | inactive | – | 50% | – | inactive | inactive | inactive | IC50 (Mu-type opioid receptor [7]; read-out: IC50): 0.78 µM; IC50 (Mu-type opioid receptor [7]; read-out: pIC50 (converted)): 0.782 to 0.794 µM
23 | COc1ccccc1N1CCN(CCC(C(=O)N(C)C)(c2ccccc2)c2ccccc2)CC1 | – | Active | – | – | – | – | – | –
24 | CCCC(NC(=O)/C(=C/c1ccccc1)CN1CC[C@@](C)(c2cccc(O)c2)[C@@H](C)C1)C(=O)O (stereo not given in full) | inactive | – | 50% | – | inactive | inactive | inactive | IC50 (Mu-type opioid receptor [7]; read-out: IC50): 2.32 µM; IC50 (Mu-type opioid receptor [7]; read-out: pIC50 (converted)): 2.32 to 2.34 µM
